{"source": "ChEMBL document CHEMBL1148398", "about": "“Design, synthesis, and biological evaluation of thio-containing compounds with serum HDL-cholesterol-elevating properties” (2004)", "key": {"Rattus norvegicus [1]": {"tested_on": "Rattus norvegicus", "assay": "Effect of compound on liver weight in 1st group of normal chow-fed male rats after a dose of 1 mg/kg/day", "format": "functional", "in_short": "(§1)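 Male Sprague–Dawley CD rats, 60–80 g, on chow with a reverse 12 h light/dark cycle. Given one oral gavage dose daily for 4 days, suspended in 1.3% Tween 80/0.25% CMC. Fasted overnight and sacrificed 24 h after the last dose for blood and liver. Serum liver enzymes read on a clinical analyzer. Six per group, mean ± SEM.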"}, "Rattus norvegicus [2]": {"tested_on": "Rattus norvegicus", "assay": "Effect of compound on lactic dehydrogenase (LDH) levels in 2nd group of normal chow-fed male rats after a dose of 2 mg/kg/day", "format": "functional, organism-based", "in_short": "(§2)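 Male Sprague–Dawley CD rats (60–80 g) on standard chow under a reversed 12 h light/dark cycle. Compound was suspended in 1.3% Tween 80/0.25% CMC and given as a single daily oral gavage dose for 4 days. Rats were fasted overnight and killed 24 h after the last dose. Serum ALT, AST, ALKP and LDH were read on a clinical analyzer. Weight gain was start versus end weight. Mean ± SEM, n = 6.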"}, "Cricetinae gen. sp. [3]": {"tested_on": "Cricetinae gen. sp.", "assay": "Effect of compound on liver weight in 2nd group of cholesterol-fed male hamsters at 10 mg/kg/day after 14 days of treatment", "format": "functional", "in_short": "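Male Syrian Golden hamsters, 90–100 g, fed chow plus 0.25% cholesterol for 2 weeks before and throughout dosing. Compound suspended in 2% Tween 80 in saline, given by oral gavage for 14 days; vehicle controls. Fasted 4 h, last dose 2 h before sacrifice, then weighed and blood and liver collected. Liver enzymes read on a clinical analyzer. Six per group, mean ± SEM.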"}, "Cricetinae gen. sp. [4]": {"tested_on": "Cricetinae gen. sp.", "assay": "Effect of compound on lactic dehydrogenase (LDH) levels in 4th group of cholesterol-fed male hamsters at 100 mg/kg/day after 14 days of treatment", "details": "Mesocricetus auratus"}, "Rattus norvegicus [5]": {"tested_on": "Rattus norvegicus", "assay": "Percent change in triglycerides following oral administration of compound in normal chow-fed rats at 100 mg/kg/day for 4 days", "format": "functional", "in_short": "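Chow-fed male Sprague–Dawley CD rats, 60–80 g, gavaged 100 mg/kg/day for 4 days in 1.3% Tween 80/0.25% CMC. Fasted overnight, bled 24 h after the last dose. Total cholesterol and glycerol-blanked triglycerides read enzymatically; lipoproteins by FPLC with cholesterol per fraction. % change versus control; six per group, p < 0.05.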"}, "Rattus norvegicus [6]": {"tested_on": "Rattus norvegicus", "assay": "Effect of compound on alanine aminotransferase (ALT) levels in 7th group of normal chow-fed male rats after a dose of 100 mg/kg/day", "format": "functional, organism-based", "in_short": "as §2"}, "Rattus norvegicus [7]": {"tested_on": "Rattus norvegicus", "assay": "Effect of compound on relative liver weight in 7th group of normal chow-fed male rats after a dose of 100 mg/kg/day", "format": "functional", "in_short": "(§3)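 Chow-fed male Sprague–Dawley CD rats, 60–80 g, dosed by oral gavage once daily for 4 days in 1.3% Tween 80/0.25% CMC. Fasted overnight and sacrificed 24 h after the last dose. Liver weight expressed as % of body weight at termination. Six per group, mean ± SEM.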"}, "Rattus norvegicus [8]": {"tested_on": "Rattus norvegicus", "assay": "Effect of compound on gain in body weight in 2nd group of normal chow-fed male rats after a dose of 2 mg/kg/day", "format": "functional", "in_short": "as §2"}, "Rattus norvegicus [9]": {"tested_on": "Rattus norvegicus", "assay": "Effect of compound on lactic dehydrogenase (LDH) levels in 7th group of normal chow-fed male rats after a dose of 100 mg/kg/day", "format": "functional, organism-based", "in_short": "as §1"}, "[10]": {"assay": "Effect on serum lipids in 2nd group of cholesterol-fed male hamsters at 10 mg/kg/day after 14 days of treatment was evaluated as ratio of total cholesterol levels to high-density lipoprotein cholesterol levels", "format": "functional", "in_short": "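Male Syrian Golden hamsters on chow plus 0.25% cholesterol, 2 weeks before and during dosing. Oral gavage for 14 days in 2% Tween 80/saline. Fasted 4 h before sacrifice. Serum total cholesterol measured enzymatically; HDL-C from cholesterol in FPLC lipoprotein fractions; TC/HDL-C ratio calculated. Six per group, mean ± SEM.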"}, "Cricetinae gen. sp. [11]": {"tested_on": "Cricetinae gen. sp.", "assay": "Effect of compound on low-density lipoprotein cholesterol levels in 3rd group of cholesterol-fed male hamsters at 30 mg/kg/day after 14 days of treatment", "details": "Mesocricetus auratus"}, "[12]": {"assay": "Effect on serum lipids in 3rd group of normal chow-fed male rats after a dose of 5 mg/kg/day was evaluated as ratio of total plasma cholesterol levels to high-density lipoprotein cholesterol levels", "format": "functional", "in_short": "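Male Sprague–Dawley CD rats, 60–80 g, chow-fed, dosed by oral gavage daily for 4 days in 1.3% Tween 80/0.25% CMC. Fasted overnight, bled 24 h after the last dose. Serum total cholesterol by enzymatic reagent; HDL-C from cholesterol in FPLC fractions; TPC/HDL-C ratio calculated. Six per group, mean ± SEM.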"}, "Rattus norvegicus [13]": {"tested_on": "Rattus norvegicus", "assay": "Effect of compound on high-density lipoprotein cholesterol levels in 2nd group of normal chow-fed male rats after a dose of 2 mg/kg/day", "format": "functional, organism-based"}, "Rattus norvegicus [14]": {"tested_on": "Rattus norvegicus", "assay": "Effect of compound on relative liver weight in 1st group of normal chow-fed male rats after a dose of 1 mg/kg/day", "format": "functional", "in_short": "as §3"}, "Cricetinae gen. sp. [15]": {"tested_on": "Cricetinae gen. sp.", "assay": "Effect of compound on low-density lipoprotein cholesterol levels in 1st group of cholesterol-fed male hamsters at 3 mg/kg/day after 14 days of treatment", "details": "Mesocricetus auratus"}, "Rattus norvegicus [16]": {"tested_on": "Rattus norvegicus", "assay": "Effect of compound on alkaline phosphatase (ALKP) levels in 4th group of normal chow-fed male rats after a dose of 10 mg/kg/day", "format": "functional, organism-based", "in_short": "as §2"}, "Mesocricetus auratus [17]": {"tested_on": "Mesocricetus auratus", "assay": "Effect of compound on gain in body weight in 4th group of cholesterol-fed male hamsters at 100 mg/kg/day after 14 days of treatment"}, "Rattus norvegicus [18]": {"tested_on": "Rattus norvegicus", "assay": "Effect of compound on aspartate aminotransferase (AST) levels in 5th group of normal chow-fed male rats after a dose of 20 mg/kg/day", "format": "functional, organism-based", "in_short": "as §2"}, "Rattus norvegicus [19]": {"tested_on": "Rattus norvegicus", "assay": "Effect of compound on very low-density lipoprotein cholesterol levels in 3rd group of normal chow-fed male rats after a dose of 5 mg/kg/day", "format": "functional, organism-based", "in_short": "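Male Sprague–Dawley CD rats (60–80 g) on Purina 5001 chow with a reverse 12 h light/dark cycle. Dosed once daily by oral gavage for 4 days, suspended in 1.3% Tween 80 / 0.25% CMC. Fasted overnight and bled 24 h after the last dose. Serum TC and glycerol-blanked TG measured enzymatically; VLDL-C by FPLC fractionation with cholesterol assay. n=6, mean ± SEM.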"}, "Rattus norvegicus [20]": {"tested_on": "Rattus norvegicus", "assay": "Effect of compound on alkaline phosphatase (ALKP) levels in 3rd group of normal chow-fed male rats after a dose of 5 mg/kg/day", "format": "functional, organism-based", "in_short": "as §2"}, "Cricetinae gen. sp. [21]": {"tested_on": "Cricetinae gen. sp.", "assay": "Effect of compound on thyroxine levels in 4th group of cholesterol-fed male hamsters at 100 mg/kg/day after 14 days of treatment", "details": "Mesocricetus auratus"}, "Rattus norvegicus [22]": {"tested_on": "Rattus norvegicus", "assay": "Effect of compound on gain in body weight in 6th group of normal chow-fed male rats after a dose of 50 mg/kg/day", "format": "functional", "in_short": "as §2"}, "Cricetinae gen. sp. [23]": {"tested_on": "Cricetinae gen. sp.", "assay": "Effect of compound on alkaline phosphatase (ALKP) levels in 2nd group of cholesterol-fed male hamsters at 10 mg/kg/day after 14 days of treatment", "details": "Mesocricetus auratus"}, "Rattus norvegicus [24]": {"tested_on": "Rattus norvegicus", "assay": "Effect of compound on aspartate aminotransferase (AST) levels in 7th group of normal chow-fed male rats after a dose of 100 mg/kg/day", "format": "functional, organism-based", "in_short": "as §2"}, "Mesocricetus auratus [25]": {"tested_on": "Mesocricetus auratus", "assay": "Effect of compound on gain in body weight in 1st group of cholesterol-fed male hamsters at 3 mg/kg/day after 14 days of treatment"}}}
{"smiles": "CCN1CC(=O)N(c2cc(Cl)ccc2C)C1=S", "values": [{"measurement": "Liver weight", "setting": "Rattus norvegicus [1]", "result": 8.4, "unit": "g"}, {"measurement": "Level", "setting": "Rattus norvegicus [2]", "result": 692, "unit": "U l-1"}, {"measurement": "Liver weight", "setting": "Cricetinae gen. sp. [3]", "result": 9.08, "unit": "g"}, {"measurement": "Level", "setting": "Cricetinae gen. sp. [4]", "result": 1390, "unit": "U l-1"}, {"measurement": "Change", "setting": "Rattus norvegicus [5]", "result": -23.1, "unit": "%"}, {"measurement": "Level", "setting": "Rattus norvegicus [6]", "result": 67, "unit": "U l-1"}, {"measurement": "Relative liver weight", "setting": "Rattus norvegicus [7]", "result": 4.5, "unit": "%"}, {"measurement": "Body weight", "setting": "Rattus norvegicus [8]", "result": 28.5, "unit": "g"}, {"measurement": "Level", "setting": "Rattus norvegicus [9]", "result": 681, "unit": "U l-1"}, {"measurement": "Ratio", "setting": "[10]", "result": 2.85}, {"measurement": "Serum level", "setting": "Cricetinae gen. sp. [11]", "result": 125, "unit": "mg/dL"}, {"measurement": "Ratio", "setting": "[12]", "result": 1.39}, {"measurement": "Serum level", "setting": "Rattus norvegicus [13]", "result": 41, "unit": "mg/dL"}, {"measurement": "Relative liver weight", "setting": "Rattus norvegicus [14]", "result": 4.3, "unit": "%"}, {"measurement": "Serum level", "setting": "Cricetinae gen. sp. [15]", "result": 178, "unit": "mg/dL"}, {"measurement": "Level", "setting": "Rattus norvegicus [16]", "result": 327, "unit": "U l-1"}, {"measurement": "Body weight", "setting": "Mesocricetus auratus [17]", "result": 9, "unit": "g"}, {"measurement": "Level", "setting": "Rattus norvegicus [18]", "result": 318, "unit": "U l-1"}, {"measurement": "Serum level", "setting": "Rattus norvegicus [19]", "result": 3.9, "unit": "mg/dL"}, {"measurement": "Level", "setting": "Rattus norvegicus [20]", "result": 344, "unit": "U l-1"}, {"measurement": "Serum level", "setting": "Cricetinae gen. sp. [21]", "result": 4.02, "unit": "µg/dL"}, {"measurement": "Body weight", "setting": "Rattus norvegicus [22]", "result": 27.5, "unit": "g"}, {"measurement": "Level", "setting": "Cricetinae gen. sp. [23]", "result": 147, "unit": "U l-1"}, {"measurement": "Level", "setting": "Rattus norvegicus [24]", "result": 214, "unit": "U l-1"}, {"measurement": "Body weight", "setting": "Mesocricetus auratus [25]", "result": 10.2, "unit": "g"}]}
